Measurements: PMC2216779 (The Journal of General Physiology, 1993)
pKd: −log10 of the molar value. Where “and” joins values, the source holds several entries; their conditions need not be identical. Equal values may be shown once. Read-outs that look alike come from different tables or passages of the source.

Assays:
[1] = tested on: chloride conductance of the human red cell membrane; test: Conductance studies of net; format: cell-based; conditions: 16 µM DIDS; calculated from Bennekou and Stampe (1988) data
[2] = tested on: residual chloride transport in DIDS-C human red blood cells; test: 36Cl- efflux in DIDS-C cells; format: cell-based
[3] = molecular target: T1, chloride transport in human red blood cells; capnophorin (band 3 or AE1) (Homo sapiens, UniProt P02730); test: 36Cl- efflux; format: cell-based; conditions: 38C
T1 sequence (P02730 1-911): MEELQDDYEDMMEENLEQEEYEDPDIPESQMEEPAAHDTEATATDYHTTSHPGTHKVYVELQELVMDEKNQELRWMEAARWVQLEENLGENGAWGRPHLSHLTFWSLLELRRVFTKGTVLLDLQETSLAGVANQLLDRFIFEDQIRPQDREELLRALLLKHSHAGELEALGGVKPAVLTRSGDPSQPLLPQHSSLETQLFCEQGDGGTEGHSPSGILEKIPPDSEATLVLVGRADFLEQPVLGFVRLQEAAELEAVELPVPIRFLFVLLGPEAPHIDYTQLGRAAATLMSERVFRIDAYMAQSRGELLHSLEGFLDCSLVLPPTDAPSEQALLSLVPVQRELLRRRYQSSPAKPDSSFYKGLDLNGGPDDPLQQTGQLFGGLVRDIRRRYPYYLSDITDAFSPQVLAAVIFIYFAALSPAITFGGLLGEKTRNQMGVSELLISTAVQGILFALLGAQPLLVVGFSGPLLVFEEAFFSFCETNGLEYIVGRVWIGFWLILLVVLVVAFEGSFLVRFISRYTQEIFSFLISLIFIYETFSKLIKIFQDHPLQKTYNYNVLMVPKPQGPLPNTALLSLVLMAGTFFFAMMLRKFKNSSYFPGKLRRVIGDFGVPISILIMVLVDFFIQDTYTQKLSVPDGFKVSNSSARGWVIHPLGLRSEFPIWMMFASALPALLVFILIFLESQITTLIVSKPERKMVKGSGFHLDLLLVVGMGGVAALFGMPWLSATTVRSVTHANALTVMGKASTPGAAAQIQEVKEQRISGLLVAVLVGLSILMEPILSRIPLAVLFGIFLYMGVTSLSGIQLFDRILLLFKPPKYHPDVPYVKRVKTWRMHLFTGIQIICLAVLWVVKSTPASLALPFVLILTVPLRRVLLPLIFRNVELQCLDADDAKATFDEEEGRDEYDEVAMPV
Procedure, shortened: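 Fresh heparinized human blood washed four times in medium A (150 mM KCl, 0.5–2 mM KH2PO4, pH 7.2), buffy coat removed. Covalent labelling: ~50% hematocrit, 50 µM DIDS, 38°C, 45 min, then washes in medium A. Cells loaded with 3.7–18.5 kBq 36Cl per ml suspension and packed. Tracer efflux measured at 38°C, pH 7.2, by Millipore-Swinnex filtration or continuous flow tube. Rate constant taken from extracellular radioactivity over time, corrected for trapped isotope.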

[4] = tested on: chloride conductance of the human red cell membrane; conditions: ref Bennekou and Stampe (1988); cited from earlier work
[5] = tested on: band 3 protein, DIDS binding site; conditions: cited from earlier work
[6] = molecular target: human erythrocyte anion transporter; conditions: read-out: Dissociation constant of DNDS binding, ref Frohlich (1982), cited from earlier work

Question: Which “Reduction of conductive component of chloride efflux” value [1] does the source give for O=S(=O)(O)c1cc(N=C=S)ccc1C=Cc1ccc(N=C=S)cc1S(=O)(=O)O [DIDS, 4,4'-diisothiocyanostilbene-2,2'-disulfonic acid] here?
Answer: 96.4%

Question: What about the “Reduction of conductive component of chloride efflux, fold” value [1] of the same compound?
Answer: 28 times

Question: And the “Chloride flux in DIDS-CR cells” value ([2]; covalent DIDS + 50 µM DIDS in flux medium, 38C, pH 7.2, n = 15)?
Answer: 0.60 [SD -- 0,16] pmol cm-2 s-1

Question: And the “Chloride efflux after DIDS binding procedure performed once” value ([3]; 50 µM DIDS, 45 min, n = 10)?
Answer: 96.3 [SD-+ 8.1] pmol cm-2 s-1

Question: And the “Chloride efflux after DIDS binding procedure performed twice” value ([3]; 50 µM DIDS, 45 min, n = 10)?
Answer: 94.1 [SD ~ 11.0] pmol cm-2 s-1

Question: And the “Irreversible inhibition of chloride transport by maximum covalent DIDS binding” value ([3]; DIDS-C cells vs control cells, pH 7.2)?
Answer: 99.8%

Question: And the “Chloride self-exchange flux in DIDS-C cells” value ([3]; covalently bound DIDS, pH 7.2, n = 30)?
Answer: 106 pmol cm-2 s-1 and 106 (SD + 17) pmol cm-2 s-1

Question: And the “Half-time for chloride tracer efflux in DIDS-C cells” value ([3]; found experimentally)?
Answer: 29 s

Question: And the “Inhibition of conductive flow of chloride” value [4]?
Answer: ~ 100%

Question: And the “Half-time for irreversible DIDS binding” value ([5]; 0C, ref Janas et al., 1989)?
Answer: ~ 3 h

Question: What about the “Time constant 1/k of irreversible DIDS binding” value ([5]; 38C, ref Janas et al., 1989) of the same compound?
Answer: 2.2 rain

Question: With O=S(=O)(O)c1cc(N=C=S)ccc1CCc1ccc(N=C=S)cc1S(=O)(=O)O [H2DIDS, 4,4'-diisothiocyano-dihydrostilbene-2,2'-disulfonic acid] as the compound, how does the “Rate of binding to the DIDS binding site relative to DIDS” value ([5]; 0C, ref Shami, Rothstein, and Knauf, 1978) read?
Answer: binds much faster than DIDS

Question: Which results are given for O=[N+]([O-])c1ccc(C=Cc2ccc([N+](=O)[O-])cc2S(=O)(=O)O)c(S(=O)(=O)O)c1 [DNDS, 4,4'-dinitrostilbene-2,2'-disulfonate]?
Answer: pKd ([6]; 0C): 7.08; pKd ([6]; 10C): 7.07; pKd ([6]; 20C): 7.05

Question: For CC(C)[C@@H]1NC(=O)[C@H](C)OC(=O)[C@@H](C(C)C)NC(=O)[C@@H](C(C)C)OC(=O)[C@H](C(C)C)NC(=O)[C@H](C)OC(=O)[C@@H](C(C)C)NC(=O)[C@@H](C(C)C)OC(=O)[C@H](C(C)C)NC(=O)[C@H](C)OC(=O)[C@@H](C(C)C)NC(=O)[C@@H](C(C)C)OC1=O [valinomycin], which “Effect on initial 36Cl influx rate” value ([2]; valinomycin 1 µM, extracellular chloride < 1 mM) is on record?
Answer: no detectable effect
